From ChEMBL document CHEMBL1944518, “AlCl3 induced (hetero)arylation of 2,3-dichloroquinoxaline: a one-pot synthesis of mono/disubstituted quinoxalines as potential antitubercular agents” (Bioorg Med Chem, 2012)

Biological target: T1, Secreted chorismate mutase (Mycobacterium tuberculosis) (UniProt P9WIB9)
T1 sequence (whole entry): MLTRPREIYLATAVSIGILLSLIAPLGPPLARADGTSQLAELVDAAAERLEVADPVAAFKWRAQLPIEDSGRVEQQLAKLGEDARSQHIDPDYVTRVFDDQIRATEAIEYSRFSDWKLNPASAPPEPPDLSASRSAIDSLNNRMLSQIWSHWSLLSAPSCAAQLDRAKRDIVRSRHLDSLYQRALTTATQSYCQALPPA
Test: (§1) Inhibition of Mycobacterium tuberculosis chorismate mutase expressed in Escherichia coli BL21 assessed as conversion of chorismate to prephenate after 5 mins by Spectrophotometry

**Q.** `Fc1cc2[nH]cc(-c3nc4ccccc4nc3Cl)c2cc1F` was tested. Which inhibition did it give?
**A.** The inhibition was “Dose-dependent effect”.

Biological target: T2, Secreted chorismate mutase (Mycobacterium tuberculosis, UniProt P9WIB9)
T2 sequence (P9WIB9 whole entry): T1 sequence (whole entry)
Test: as §1

**Q.** `Fc1cc2[nH]cc(-c3nc4ccccc4nc3Cl)c2cc1F` was tested. Which IC50 did it give?
**A.** The IC50 was 19.7 µM.

Biological target: T1, Secreted chorismate mutase (Mycobacterium tuberculosis)
Test: Inhibition of Mycobacterium tuberculosis chorismate mutase expressed in Escherichia coli BL21 assessed as conversion of chorismate to prephenate at 50 uM after 5 mins by Spectrophotometry
In short: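 MtCM purified by Ni-NTA from BL21(DE3) carrying pET22b/MtCM; 180 pmol started on 4 mM chorismate (Tris-HCl pH 7.5, EDTA, BSA, β-mercaptoethanol) with effector at 50 μM, 37 °C, 5 min, quenched with 1 N HCl. Absorbance at 274 nm, corrected for compound and no-enzyme blanks; % inhibition = 100 − residual activity.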

**Q.** `COc1ccc2c(-c3nc4ccccc4nc3Cl)c[nH]c2c1` was tested. Which inhibition did it give?
**A.** Its inhibition is 42%.

**Q.** How did the inhibition turn out when `COc1ccc2[nH]cc(-c3nc4ccccc4nc3Cl)c2c1` was run?
**A.** The inhibition was 36%.

**Q.** For `Oc1ccc(-c2nc3ccccc3nc2Cl)c(O)c1`, which inhibition is on record?
**A.** The inhibition was 31%.

**Q.** Which inhibition does the source give for `Oc1ccc(-c2nc3ccccc3nc2Cl)c2ccccc12` here?
**A.** The inhibition was 35%.

**Q.** How did the inhibition turn out when `COc1ccc2c(-c3nc4ccccc4nc3-c3c[nH]c4ccccc34)c[nH]c2c1` was run?
**A.** The inhibition was 45%.

**Q.** For `Oc1ccc(-c2nc3ccccc3nc2-c2c[nH]c3ccc(Br)cc23)c(O)c1`, which inhibition is on record?
**A.** The inhibition was 21%.

**Q.** `Brc1ccc2[nH]cc(-c3nc4ccccc4nc3-c3c[nH]c4ccccc34)c2c1` was tested. Which inhibition did it give?
**A.** The inhibition was 31%.

**Q.** `Oc1ccc2ccccc2c1-c1nc2ccccc2nc1-c1c[nH]c2ccc(Br)cc12` was tested. Which inhibition did it give?
**A.** The inhibition was 35%.

**Q.** With `Fc1cc2[nH]cc(-c3nc4ccccc4nc3Cl)c2cc1F` as the compound, how does the inhibition read?
**A.** Its inhibition is 64%.

**Q.** With `Fc1cc2[nH]cc(-c3nc4ccccc4nc3-c3c[nH]c4ccc(Br)cc34)c2cc1F` as the compound, how does the inhibition read?
**A.** Its inhibition is 27%.
